# The list is not random: actives were taken first. Their share in the collection is about 4%.
# UPR XBP1 act = adaptive UPR (XBP1) activation. activation, % at 20 µM. 330,000 compounds, 0.33% hits. CHO-XBP1 luciferase reporter, IRE1-XBP1 UPR activation, luminescence; percent of tunicamycin response, DMSO as zero. AID 463104;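 active = versus positive control, 20 µM dose yields 30% or more activation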
#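 Material: CHO cell line with stable XBP1 luciferase reporter; buffer or medium: F12 medium containing 10% fetal bovine serum; compound: single point, 20 µM final compound, 1% DMSO; incubation: 6 h treatment, 37 °C; measured by: glow luminescence from Steady-Glo reagent; evaluation: activation, % of tunicamycin; control set: tunicamycin high, DMSO low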
# ABHD5-PLIN5 inh = ABHD5-PLIN5 protein interaction inhibition. Q00G26+Q8WTS1. Split G. princeps luciferase complementation, luminescence, 4 h. inhibition, % at 4 µM. 360,000 compounds, 0.78% hits. AID 602281;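 active = inhibition above the mean inhibition across every tested compound plus 3 SD, cut at about 22% in these data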
# Exocytosis inh = blocks lytic granule exocytosis. TALL-104 LAMP-1 surface exposure, flow cytometry; cells stimulated with thapsigargin and PMA. inhibition, % at 10 µM. 360,000 compounds, 0.66% hits;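 active = inhibition above about 55%, limit read from the data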
# Mdm2 MdmX PPI = human Mdm2/MdmX binding inhibition | 330,000 compounds, 3% hits | SaOS-2 split-luciferase Mdm2/MdmX complementation, luminescence | inhibition, % at 8 µM | O15151+Q00987 | AID 485346;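 active = inhibition of at least 50% at 8 µM in the primary screen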
# CHOP UPR activ = activators of apoptotic arm of unfolded protein response (CHOP); CHO-CHOP luciferase reporter, UPR activation, luminescence; percent of tunicamycin response over DMSO baseline; activation, % at 10 µM; 330,000 compounds, 0.34% hits;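 active = at 10 µM dose, activation of 40% or more, normalized to positive control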
#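 assay system = CHO CHOP reporter cells | amount = 500 CHO-CHOP cells per well | buffer or medium = F12 with 10% FBS | incubation = 16-18 h cell attachment, then 6 h compound exposure, 37 °C | detection = luminescence read with Steady-Glo | read-out = percent activation relative to tunicamycin control | controls = tunicamycin high control, DMSO low control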
# ABHD5-PLIN5 conf = confirmation of human ABHD5-PLIN5 interaction inhibitors; 2,200 compounds, 67% hits; biochemical ABHD5-PLIN5 interaction, luminescence; inhibition, % at 4 µM; shares compounds with ABHD5-PLIN5 inh; in the data active = inhibition above about 23%
# HNF4 split-luc = counter-screen for ABHD5-PLIN5 inhibitors: HNF4 split-luciferase | shares compounds with ABHD5-PLIN5 inh | HNF4 dimerization, luminescence, biochemical | inhibition, % at 4 µM | 2,200 compounds, 77% hits | AID 651674;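 active = mean inhibition across replicate wells exceeding the computed hit threshold, cut at about 13% in these data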;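 also: light from luciferase halves that rejoin when HNF4 fusion proteins dimerize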
# A number is an active result; . = inactive; / = no result shown.
SMILES,UPR XBP1 act,ABHD5-PLIN5 inh,Exocytosis inh,Mdm2 MdmX PPI,CHOP UPR activ,ABHD5-PLIN5 conf,HNF4 split-luc
CN(C)S(=O)(=O)Nc1ccc(C(=O)O)cc1,.,.,.,.,.,/,/
C=CC(=O)N1C/C(=C/c2ccc(F)cc2)C(=O)/C(=C\c2ccc(F)cc2)C1,/,100,94,/,/,102,105
O=C(Nc1ccc(N2CCCCC2)cc1)c1cncc(Br)c1,.,.,.,.,.,/,/
CC(C)(C)OC(=O)NCCCC[C@H](NC(=O)c1nc[nH]c1C(=O)NCc1ccc(CNC(=O)OC(C)(C)C)cc1)C(=O)OC(C)(C)C,.,.,.,.,.,/,/
CCc1ccc(/C=C/C(=O)c2ccc(S(=O)(=O)N(C)C)cc2)cc1,.,41.4,.,.,.,92.0,83.3
O=C(CSc1nccc(=O)[nH]1)N1CCc2ccccc2C1,.,.,.,.,.,/,/
Oc1c(CN2CCCC(C(F)(F)F)C2)cc(Cl)c2ccccc12 (configuration not stated),.,24,.,.,.,.,.
COc1ccc(S(=O)(=O)CC(=O)c2cc3cc(Br)ccc3oc2=O)cc1,.,33,.,.,.,70,53
Cc1ccc2c(C(=O)CN3CCCC(C)C3)c(C)[nH]c2c1 (configuration not stated),.,.,.,.,.,/,/
COCCNc1nc(NCc2cnc(C)cn2)c2sccc2n1,/,.,.,/,/,/,/
CN1C2C=CC(=O)C1C1C(=O)N(c3ccccc3)C(=O)C12 (configuration not stated),/,44,.,/,/,42,44
COc1ccc(NC(=O)C(CC(=O)O)Cc2ccccc2)cc1 (configuration not stated),.,.,.,.,.,/,/
COc1ccc(C2CC(c3ccncc3)=NN2c2ccc(S(N)(=O)=O)cc2)cc1 (configuration not stated),.,.,.,.,.,/,/
CCCCCC/C=N/Nc1nnc(Cc2ccc(OC)c(OC)c2)c(=O)[nH]1,.,.,.,.,.,/,/
CC(=O)Oc1ccccc1C(=O)C=Cc1cccc([N+](=O)[O-])c1,/,99,.,/,/,104,109
O=c1c(Br)ccc(Br)cc1Br,/,84,.,/,/,101,111
COc1nc(NC(C)C)nc(N(C#N)CN2C(=O)c3ccccc3S2(=O)=O)n1,.,26,.,.,.,29,26
ClC(Cl)(c1nnnn1-c1ccccc1)c1nnnn1-c1ccccc1,/,87,.,/,/,74,103
CCN(CC)CCNC(=O)c1ccc(NC(=O)c2ccc(C(=O)c3ccccc3)cc2)cc1,.,.,.,.,.,/,/
NS(=O)(=O)c1ccc(CCNC(=O)c2cc(-c3ccco3)nc3ccccc23)cc1,.,25,.,.,.,22,22
CCOC(=O)C1=C(C)NC(C)=C(C(=O)OCC)C1C(=O)OCC(=O)N(C)C1CCS(=O)(=O)C1 (configuration not stated),.,96,.,.,.,.,.
O=C(/C=C1\C(=O)Nc2ccccc21)/C=C1\C(=O)Nc2ccccc21,/,63,.,/,/,102,105
Cc1ccccc1C(=O)Nc1sc(C)c(C)c1C(=O)c1ccccc1,.,.,.,.,.,/,/
Cc1ccc(-c2cc(C(=O)NCc3ccco3)c3ccccc3n2)s1,.,35,.,.,.,.,16
Cn1cnc([N+](=O)[O-])c1S(=O)(=O)c1ccc(Cl)cc1,/,49,.,/,/,75,98
SMILES,UPR XBP1 act,ABHD5-PLIN5 inh,Exocytosis inh,Mdm2 MdmX PPI,CHOP UPR activ,ABHD5-PLIN5 conf,HNF4 split-luc
O=C(Nc1cccc2ncccc12)c1ccc2c(c1)OCCO2,.,.,.,.,.,/,/
Cc1cc(C(=O)CSc2nc(N)cc(=O)[nH]2)c(C)n1CC1CCCO1 (configuration not stated),.,.,.,.,.,/,/
CSc1nc(O)c(C(c2cccc([N+](=O)[O-])c2)c2c(O)nc(SC)[nH]c2=O)c(=O)[nH]1,.,25.0,.,.,.,.,17.8
CC(=O)Nc1ccc(OCc2cn(CC(=O)c3ccc(O)cc3)nn2)cc1,/,68.1,.,/,/,83.1,52.6
O=C(COC(=O)c1cc(-c2ccc(Cl)s2)nc2ccccc12)NCc1ccco1,.,38,.,.,.,59,56
CCc1ccc(OCC(=O)NC2CC(C)(C)NC(C)(C)C2)cc1,.,.,.,.,.,/,/
COc1ccc(NS(=O)(=O)c2cc(NC(=O)c3ccncc3)ccc2N2CCOCC2)cc1,.,.,.,.,.,/,/
CC(=O)Oc1c(Cl)cc(N(C(C)=O)S(=O)(=O)c2ccccc2)c2ccccc12,.,58,.,.,.,49,15
O=C(C[n+]1cccc(CNC(=O)c2ccc(OC(F)F)cc2)c1)Nc1ccc(SC(F)F)cc1,.,29,.,.,.,.,.
O=S(=O)(Nc1nc2ccccc2nc1NCc1ccco1)c1ccc(F)cc1,.,25,.,.,.,.,.
Cn1c(N=Nc2ccc(N3CCOCC3)cc2)[n+](C)c2ccccc21,/,24,.,/,/,.,39
O=C(Nc1nc(-c2ccccc2)cs1)C1COc2ccccc2O1 (configuration not stated),.,.,.,.,.,/,/
CNC(=O)CN(c1ccc(OC)cc1)S(=O)(=O)c1ccc(F)cc1,.,.,.,.,.,/,/
CCc1ccc(S(=O)(=O)Nc2ccc(-c3ccc4nnc(C)n4n3)cc2)s1,.,.,.,.,.,/,/
COc1cc(C(C)=O)ccc1OCc1cn(CC(=O)c2ccc(O)cc2)nn1,/,24.9,.,/,/,53.0,31.1
CC(=O)NC(Cc1cccc(F)c1)C(=O)NC1CCN(C(=O)c2cccc(C)c2)CC1 (configuration not stated),.,.,.,.,.,/,/
O=[N+]([O-])c1ccc(N2N=C(c3ccco3)CC2c2ccccc2)cc1 (configuration not stated),.,29,.,.,.,.,24
Cc1ccccc1-n1ccnc1SCC(=O)NCC1CCCO1 (configuration not stated),.,.,.,.,.,/,/
Cc1cc(C(=O)COC(=O)c2ccncc2)c(C)n1Cc1ccco1,.,.,.,.,.,/,/
CC(=O)Nc1ccc(S(=O)(=O)NCCC(=O)Nc2cccc(Cl)c2)cc1,.,.,.,.,.,/,/
CCCCN(Cc1ccccc1)C(=O)C1CCN(S(=O)(=O)c2c(C)noc2C)CC1,.,.,.,.,.,/,/
O=C(Nc1nc2ccccc2s1)c1ccc(Cl)s1,.,.,.,.,.,/,/
COc1cc(/C=C(/C(=O)c2cccs2)c2nc3ccccc3[nH]2)ccc1O,.,35,.,.,.,76,68
CC1CC(CC(C)C(=O)NC(=S)Nc2ccc(S(N)(=O)=O)cc2)C(=O)O1 (configuration not stated),.,.,.,.,.,/,/
